What was measured:
Cavia porcellus [1] = assay: Positive inotropic activity in guinea pig atria assessed as increase in […] at 0.16 ml/min, iv; assay type: functional
[2] = Therapeutic index, ratio of lethal dose to ED80 for inotropic activity in guinea pig; assay type: organism-based, Cavia porcellus; details: in vivo
Method in brief: (§1)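 Anesthetized guinea pigs with a jugular vein cannula and an intubated trachea for spontaneous respiration. After stabilization, drug was infused iv at 0.16 mL/min until death or for up to 90 min. Vehicle was DMSO diluted in physiological solution to 1% DMSO final. Read-out was +dP/dt_max. ED80 (dose raising +dP/dt_max by 80%) came from the dose–response, and the doses giving maximum inotropy and death were recorded, giving the lethal dose/ED80 ratio.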

[3] = Inhibition of dog kidney Na+K+-ATPase assessed as hydrolysis of [32P]ATP; set-up: species or system Canis lupus familiaris
Method in brief: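 Dog kidney Na+,K+-ATPase, isolated and purified by the Jørgensen method. Enzyme activity was read as % hydrolysis of 32P-ATP with versus without test compound. IC50 was obtained by nonlinear least-squares curve fitting, as the mean of two or three experiments.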

Cavia porcellus [4] = assay: Positive inotropic activity in iv dosed guinea pig atria assessed as concentration required to increase in […]; assay type: functional
Cavia porcellus [5] = species: Cavia porcellus; assay: Positive inotropic activity in electrically driven guinea pig atria assessed as maximal concentration required to increase in […]; assay type: functional
Cavia porcellus [6] = assay: Toxicity in guinea pig assessed as death at 0.16 ml/min, iv up to 90 mins; assay type: organism-based; details: in vivo, 1.5 h; method in brief: as §1

SMILES	Emax (Cavia porcellus [1]) [%]	selectivity ratio [2]	IC50 [3] [nM]	ED80 (Cavia porcellus [4]) [µM/g]	Activity (Cavia porcellus [5]) [µM/g]	Activity (Cavia porcellus [6])
C[C@]12CC/C(=N\OCCN)C[C@@H]1[C@@H](CCO)C[C@@H]1[C@@H]2CC[C@]2(C)C(=O)CC[C@@H]12.Cl	238	23	320	2.5	17	–
C[C@]12CC/C(=N\OCCN)C[C@@H]1[C@@H](O[N+](=O)[O-])C[C@@H]1[C@@H]2CC[C@]2(C)C(=O)CC[C@@H]12.O=C(O)/C=C/C(=O)O	172	8	330	3.6	9.8	–
C[C@]12CC/C(=N\O[C@@H]3CCNC3)C[C@@H]1[C@@H](C(N)=O)C[C@@H]1[C@@H]2CC[C@]2(C)C(=O)CC[C@@H]12.Cl	109	–	140	2.2	8.8	Non-toxic
CNCCCO/N=C1\CC[C@@]2(C)[C@H](C1)[C@@H](CO)C[C@@H]1[C@@H]2CC[C@]2(C)C(=O)CC[C@@H]12.Cl	263	28	690	1.5	9	–
CNCCCO/N=C1\CC[C@@]2(C)[C@H](C1)[C@@H](C)C[C@@H]1[C@@H]2CC[C@]2(C)C(=O)CC[C@@H]12.Cl	213	–	910	8.1	18	Non-toxic
CO[C@H]1C[C@@H]2[C@H](CC[C@]3(C)C(=O)CC[C@@H]23)[C@@]2(C)CC/C(=N\OCCN)C[C@H]12.Cl	167	9	710	4.3	18	–
CNCCCO/N=C1\CC[C@@]2(C)[C@H](C1)[C@@H](NC=O)C[C@@H]1[C@@H]2CC[C@]2(C)C(=O)CC[C@@H]12.Cl	177	47	1100	0.93	2.8	–
COC(=O)[C@H]1C[C@@H]2[C@H](CC[C@]3(C)C(=O)CC[C@@H]23)[C@@]2(C)CC/C(=N\O[C@@H]3CCNC3)C[C@H]12.Cl	164	–	160	11	23	Non-toxic
C[C@]12CC/C(=N\OCCN)C[C@@H]1/C(=N/O)C[C@@H]1[C@@H]2CC[C@]2(C)C(=O)CC[C@@H]12.Cl	180	11	24	0.84	4.3	–
CNCCCO/N=C1\CC[C@@]2(C)[C@H](C1)/C(=N/O)C[C@@H]1[C@@H]2CC[C@]2(C)C(=O)CC[C@@H]12.Cl	158	–	200	7.1	15	Non-toxic
C[C@]12CC/C(=N\OCCN)C[C@@H]1[C@@H](NC=O)C[C@@H]1[C@@H]2CC[C@]2(C)C(=O)CC[C@@H]12.O=C(O)/C=C/C(=O)O	174	33	160	2	27	–
C[C@]12CC/C(=N\O[C@@H]3CCNC3)C[C@@H]1[C@@H](NC=O)C[C@@H]1[C@@H]2CC[C@]2(C)C(=O)CC[C@@H]12.Cl	142	11	41	1.6	6	–
C[C@H]1O[C@@H](O[C@H]2[C@@H](O)C[C@H](O[C@H]3[C@@H](O)C[C@H](O[C@H]4CC[C@@]5(C)[C@H](CC[C@@H]6[C@@H]5C[C@@H](O)[C@]5(C)[C@@H](C7=CC(=O)OC7)CC[C@]65O)C4)O[C@@H]3C)O[C@@H]2C)C[C@H](O)[C@@H]1O [DIGOXIN]	–	3.2	310	0.41	0.97	Toxic
